Converted amounts (≈) assume the structure as drawn.
Legend:
Staphylococcus aureus [1] = experiment: Antimicrobial activity against Staphylococcus aureus ATCC 25923 assessed as log reduction in bacterial count at 1 mg/L after 5 hrs; type: functional
Procedure, shortened: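 Time-course test with S. aureus ATCC 25923, either in Mueller-Hinton broth or after phagocytosis by THP-1 cells. Samples were taken over a 5 h incubation with drug at 1 mg/liter. Read-out was the change in CFU relative to the initial inoculum, reported as means.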

THP-1 [2] = experiment: Ratio of drug level for cellular to extracellular region of Staphylococcus aureus infected human THP-1 cells at 4 mg/liter after 2 hrs; type: ADME, cell-based; details: thp-1, 2 h
Procedure, shortened: (§1)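 Cells were exposed to [14C]radezolid for 2 or 24 h. Cell-associated drug in lysates was measured by liquid scintillation counting (detection limit 0.003 mg/liter; linear 0.01–0.78 mg/liter). Content was normalised to cell protein (Lowry). It was converted to apparent cellular concentration at 5 μl per mg protein and expressed relative to the extracellular concentration.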

Staphylococcus aureus [3] = experiment: Antimicrobial activity against community acquired methicillin-resistant Staphylococcus aureus NRS192 after 24 hrs; type: functional; details: NRS192, 24 h
Staphylococcus aureus [4] = experiment: Antimicrobial activity against linezolid-susceptible Staphylococcus aureus SA238 after 24 hrs; type: functional, organism-based; details: SA238, 24 h
Staphylococcus aureus [5] = experiment: Bacteriostatic activity against linezolid-resistant Staphylococcus aureus SA238L infected in rat fibroblast cells after 24 hrs; type: functional
Procedure, shortened: (§2)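 Adherent nonphagocytic cells were infected at 5 × 10^7 to 1 × 10^8 bacteria/ml with 2 h phagocytosis. Cells used: Calu-3 bronchial epithelium grown in uncoated flasks, neonatal foreskin keratinocytes on collagen-coated wells, primary human osteoblasts, and primary rat embryo fibroblasts. Antibiotic was then given over a concentration range for 24 h. Cs came from a sigmoidal fit of CFU change.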

[6] = Ratio of drug level for cellular to extracellular region of Staphylococcus aureus infected human keratinocyte at 4 mg/liter after 24 hrs; type: ADME, cell-based; procedure, shortened: as §1
[7] = Ratio of drug level for cellular to extracellular region of Staphylococcus aureus infected rat fibroblast at 4 mg/liter after 24 hrs; type: ADME, cell-based; procedure, shortened: as §1
Staphylococcus aureus [8] = experiment: Antimicrobial activity against hospital acquired methicillin-resistant, vancomycin resistant Staphylococcus aureus VRS1 after 24 hrs; type: functional; details: VRS1, 24 h
Staphylococcus aureus [9] = experiment: Bacteriostatic activity against linezolid-resistant Staphylococcus aureus SA238L infected in HUVEC cells after 24 hrs; type: functional
Procedure, shortened: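 HUVEC were grown in endothelial growth medium on gelatin-treated flasks. They were infected with 2 × 10^6 bacteria/ml for 1 h phagocytosis, then exposed 24 h to graded antibiotic concentrations. CFU change from the initial inoculum was fitted to a sigmoidal curve to obtain the static concentration (Cs).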

Staphylococcus aureus [10] = experiment: Antimicrobial activity against linezolid-susceptible Staphylococcus aureus SA238 infected in human epidermal keratinocytes cells assessed as log reduction in bacterial count after 24 hrs; type: functional
Procedure, shortened: (§3)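 S. aureus was internalized by adherent nonphagocytic cells: Calu-3, HUVEC, keratinocytes on collagen-coated wells, osteoblasts, or rat embryo fibroblasts. Inoculum was 5 × 10^7 to 1 × 10^8 bacteria/ml with 2 h phagocytosis (HUVEC: 2 × 10^6/ml, 1 h). Cells were then exposed to graded drug concentrations for 24 h. CFU change versus the original inoculum was fitted sigmoidally for Emax and Cs.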

Staphylococcus aureus [11] = experiment: Antimicrobial activity against linezolid resistant methicillin-susceptible Staphylococcus aureus SA040L after 24 hrs; type: functional
Staphylococcus aureus [12] = experiment: Antimicrobial activity against linezolid-susceptible Staphylococcus aureus SA238 infected in HUVEC cells assessed as log reduction in bacterial count after 24 hrs; type: functional; procedure, shortened: as §3
THP-1 [13] = experiment: Ratio of drug level for cellular to extracellular region of Staphylococcus aureus infected human THP-1 cells at 4 mg/liter after 24 hrs; type: ADME, cell-based; details: thp-1, 24 h; procedure, shortened: as §1
[14] = Ratio of drug level for cellular to extracellular region of Staphylococcus aureus infected human osteoblast at 4 mg/liter after 24 hrs; type: ADME, cell-based; procedure, shortened: as §1
Staphylococcus aureus [15] = experiment: Bacteriostatic activity against linezolid-susceptible Staphylococcus aureus SA238 infected in human epidermal keratinocytes cells after 24 hrs; type: functional; procedure, shortened: as §2
Staphylococcus aureus [16] = experiment: Antimicrobial activity against Staphylococcus aureus infected in THP1 cells after 24 hrs; type: functional, organism-based; details: THP-1, 24 h
Procedure, shortened: (§4)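 Bacteria were phagocytosed by human THP-1 macrophage-like cells, then exposed to a range of drug concentrations for a fixed time: 24 h for S. aureus, S. epidermidis and L. monocytogenes, 48 h for L. pneumophila. Change in CFU versus the initial inoculum was fitted with a sigmoidal curve to give Emin, Emax (relative maximal efficacy), EC50 and static concentration (Cs).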

[17] = Ratio of drug level for cellular to extracellular region of Staphylococcus aureus infected human osteoblast at 4 mg/liter after 2 hrs; type: ADME, cell-based; procedure, shortened: as §1
Staphylococcus aureus [18] = experiment: Antimicrobial activity against linezolid-susceptible Staphylococcus aureus ATCC 33591 infected in THP1 cells after 24 hrs; type: functional, organism-based; details: ATCC 33591, THP-1, 24 h; procedure, shortened: as §4
Staphylococcus aureus [19] = experiment: Antimicrobial activity against linezolid-resistant Staphylococcus aureus SA238L infected in THP1 cells after 24 hrs; type: functional, organism-based; details: THP-1, 24 h; procedure, shortened: as §4
HUVEC = experiment: Ratio of drug level for cellular to extracellular region of Staphylococcus aureus infected HUVEC cells at 4 mg/liter after 2 hrs; type: ADME, cell-based; details: human; procedure, shortened: as §1
Staphylococcus aureus [20] = experiment: Antimicrobial activity against Linezolid resistant hospital acquired methicillin-resistant Staphylococcus aureus SA238L after 24 hrs; type: functional
Staphylococcus aureus [21] = experiment: Antimicrobial activity against community acquired methicillin-resistant Staphylococcus aureus NRS384 after 24 hrs; type: functional; details: NRS384, 24 h
Staphylococcus aureus [22] = experiment: Antimicrobial activity against methicillin-resistant, vancomycin intermediate Staphylococcus aureus NRS52 after 24 hrs; type: functional; details: NRS52, 24 h
Staphylococcus aureus [23] = experiment: Antimicrobial activity against linezolid-susceptible Staphylococcus aureus SA238 infected in THP1 cells after 24 hrs; type: functional, organism-based; details: SA238, THP-1, 24 h; procedure, shortened: as §4
Staphylococcus aureus [24] = experiment: Antimicrobial activity against linezolid-resistant Staphylococcus aureus SA040L infected in THP1 cells assessed as log reduction in bacterial count after 24 hrs; type: functional, THP-1; procedure, shortened: as §4
Staphylococcus aureus [25] = experiment: Antimicrobial activity against linezolid-susceptible Staphylococcus aureus NRS384 infected in THP1 cells assessed as log reduction in bacterial count after 24 hrs; type: functional, THP-1; procedure, shortened: as §4
Staphylococcus aureus [26] = experiment: Antimicrobial activity against linezolid-susceptible Staphylococcus aureus ATCC 33591 infected in THP1 cells assessed as log reduction in bacterial count after 24 hrs; type: functional, THP-1; procedure, shortened: as §4
[27] = tested on: Staphylococcus epidermidis; experiment: Antimicrobial activity against Staphylococcus epidermidis SA362 after 24 hrs; type: functional; details: SA362, 24 h
[28] = tested on: Staphylococcus epidermidis; experiment: Bacteriostatic activity against Staphylococcus epidermidis infected in THP1 cells after 24 hrs; type: functional, THP-1; procedure, shortened: as §4
Listeria monocytogenes [29] = experiment: Bacteriostatic activity against Listeria monocytogenes EGD infected in THP1 cells after 24 hrs; type: functional, THP-1; procedure, shortened: as §4
Staphylococcus aureus [30] = experiment: Antimicrobial activity against linezolid-susceptible Staphylococcus aureus NRS18 infected in THP1 cells assessed as log reduction in bacterial count after 24 hrs; type: functional, THP-1; procedure, shortened: as §4
Staphylococcus aureus [31] = experiment: Bacteriostatic activity against linezolid-susceptible Staphylococcus aureus SA040 infected in THP1 cells after 24 hrs; type: functional, THP-1
Procedure, shortened: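 Human THP-1 myelomonocytic (macrophage-like) cells infected with S. aureus, then exposed 24 h to a range of antibiotic concentrations. CFU change was measured against the initial inoculum. A sigmoidal dose-response curve was fitted to give Emin, Emax and EC50, and the apparent static concentration (Cs) was taken from the fit.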

Listeria monocytogenes [32] = experiment: Antimicrobial activity against Listeria monocytogenes infected in THP1 cells after 24 hrs; type: functional, organism-based; details: THP-1, 24 h; procedure, shortened: as §4
Staphylococcus aureus [33] = experiment: Antimicrobial activity against linezolid-resistant Staphylococcus aureus SA238L infected in THP1 cells assessed as log reduction in bacterial count after 24 hrs; type: functional, THP-1; procedure, shortened: as §4
Staphylococcus aureus [34] = experiment: Bacteriostatic activity against linezolid-resistant Staphylococcus aureus SA238L infected in human epidermal keratinocytes cells after 24 hrs; type: functional; procedure, shortened: as §2

CC(=O)NC[C@H]1CN(c2ccc(-c3ccc(CNCc4cnn[nH]4)cc3)c(F)c2)C(=O)O1 [RADEZOLID]
log10cfu (Staphylococcus aureus [1]): 2 | Ratio (THP-1 [2]): 9.3 | MIC (Staphylococcus aureus [3]): 0.5 µg/mL (≈ 1.14 µM) | EC50 (Staphylococcus aureus [4]): 0.16 µg/mL (≈ 0.365 µM) | Activity (Staphylococcus aureus [5]): 0.6 mg/L | Ratio [6]: 16.1 | Ratio [7]: 10.9 | MIC (Staphylococcus aureus [8]): 0.5 µg/mL (≈ 1.14 µM) | Activity (Staphylococcus aureus [9]): 0.6 mg/L | log10cfu (Staphylococcus aureus [10]): 0.6 | MIC (Staphylococcus aureus [11]): 2 µg/mL (≈ 4.56 µM) | log10cfu (Staphylococcus aureus [12]): 0.6 | Ratio (THP-1 [13]): 9.8 | Ratio [14]: 9.7 | Activity (Staphylococcus aureus [15]): 0.6 mg/L | EC50 (Staphylococcus aureus [16]): 0.24 µg/mL (≈ 0.547 µM) | Ratio [17]: 9.8 | EC50 (Staphylococcus aureus [18]): 0.12 µg/mL (≈ 0.274 µM) | EC50 (Staphylococcus aureus [19]): 0.29 µg/mL (≈ 0.661 µM) | Ratio (HUVEC): 9.5 | MIC (Staphylococcus aureus [20]): 2 µg/mL (≈ 4.56 µM) | MIC (Staphylococcus aureus [21]): 0.5 µg/mL (≈ 1.14 µM) | MIC (Staphylococcus aureus [22]): 2 µg/mL (≈ 4.56 µM) | EC50 (Staphylococcus aureus [23]): 0.16 µg/mL (≈ 0.365 µM) | log10cfu (Staphylococcus aureus [24]): -0.66 | log10cfu (Staphylococcus aureus [25]): -0.61 | log10cfu (Staphylococcus aureus [26]): -0.56 | MIC [27]: 0.25 µg/mL (≈ 0.57 µM) | Activity [28]: 0.03 mg/L | Activity (Listeria monocytogenes [29]): 0.43 mg/L | log10cfu (Staphylococcus aureus [30]): -1 | Activity (Staphylococcus aureus [31]): 0.21 mg/L | EC50 (Listeria monocytogenes [32]): 0.04 µg/mL (≈ 0.0912 µM) | log10cfu (Staphylococcus aureus [33]): -0.77 | Activity (Staphylococcus aureus [34]): 0.6 mg/L

From ChEMBL document CHEMBL1275591, “Cellular pharmacodynamics of the novel biaryloxazolidinone radezolid: studies with infected phagocytic and nonphagocytic cells, using Staphylococcus aureus, Staphylococcus epidermidis, Listeria monocytogenes, and Legionella pneumophila” (Antimicrob Agents Chemother, 2010)
